Legend:
[1] = target: Muscarinic acetylcholine receptor; experiment: In vitro inhibition of [3H]OXO-M binding to Muscarinic receptor from rat cortical homogenates
[2] = target: Muscarinic acetylcholine receptor; experiment: In vitro inhibition of [3H]QNB binding to Muscarinic receptor from rat cortical homogenates
[3] = target: Muscarinic acetylcholine receptor; experiment: Compound was tested in vitro for its binding affinity to muscarinic acetylcholine receptor from rat cortical homogenates using [3H]OXO-M as radioligand
In short: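 Hooded Lister rat cerebral cortex washed membranes in 50 mM Tris pH 7.7 plus 2 mM MgCl2; 2 nM [3H]oxotremorine-M; nonspecific binding with 10 μM oxotremorine; 37 °C for 30 min; filtration on filters presoaked in 0.05% polyethylenimine, scintillation counting. IC50 is the geometric mean of at least two separate experiments, seven concentrations each.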

[4] = target: Muscarinic acetylcholine receptor; experiment: Compound was tested in vitro for its binding affinity to muscarinic acetylcholine receptor from rat cortical homogenates using [3H]QNB as radioligand
[5] = target: Muscarinic acetylcholine receptor (Rattus norvegicus) (UniProt P08482+P08483+P08485+P08911+P10980); experiment: Ratio of IC50(QNB) to IC50(OXO-M) was determined; type: protein assay

Structure (SMILES) | IC50 [1] [µM] | IC50 [2] [µM] | IC50 [3] [µM] | IC50 [4] [µM] | Ratio [5]
Cn1cnc(C2CN3CCC2CC3)n1 (centres undefined) | 3.4 | 30 | – | – | –
c1ncn(C2CN3CCC2CC3)n1 (centres undefined) | – | – | 0.43 | 28 | 65
C[N+](C)(C)CC#CCN1CCCC1=O.[I-] [OXOTREMORINE METHIODIDE] | – | – | 0.013 | 23 | 1820
Cn1nnnc1C1CN2CCC1CC2 (centres undefined) | 6.5 | 60 | – | – | –
Cc1cnnn1C1CN2CCC1CC2 (centres undefined) | – | – | 6.7 | 33 | 4.9
c1nnn(C2CN3CCC2CC3)n1 (centres undefined) | 0.24 | 16 | – | – | –
c1nnnn1C1CN2CCC1CC2 (centres undefined) | – | – | 2.3 | 115 | 49
Cn1nnc(C2CN3CCC2CC3)n1 (centres undefined) | 0.14 | 5.1 | – | – | –
c1nncn1C1CN2CCC1CC2 (centres undefined) | 40 | 165 | – | – | –
Cc1cn(C2CN3CCC2CC3)nn1 (centres undefined) | 5 | 20 | – | – | –
Cc1cnn(C2CN3CCC2CC3)n1 (centres undefined) | 0.17 | 1.6 | – | – | –
Cn1nncc1C1CN2CCC1CC2 (centres undefined) | 0.93 | 29 | – | – | –
Cc1nnn(C2CN3CCC2CC3)n1 (centres undefined) | – | – | 0.03 | 2.8 | 92
Cn1ncc(C2CN3CCC2CC3)n1 (centres undefined) | 0.048 | 4.5 | – | – | –
Cc1ncn(C2CN3CCC2CC3)n1 (centres undefined) | 0.075 | 4.5 | – | – | –
O=C1CCCN1CC#CCN1CCCC1 [OXOTREMORINE] | 0.017 | 3.3 | – | – | –
Cn1cc(C2CN3CCC2CC3)nn1 (centres undefined) | 4.6 | 53 | – | – | –
